Values after ≈ are worked out from the molar mass of the structure shown. Starred links: 1 amine or outer side, 2 acyl side, 3 side chain; linkers in the order of their positions; H or OH if unused. Residues, ends and D or L forms follow the SMILES beside them. *: point of attachment. Suc = O=C(CCC(=O)[*:2])[*:1]; OBn = c1ccc(CO*)cc1
Key:
[1] = test system: Saccharomyces cerevisiae; test: Antiyeast activity against Saccharomyces cerevisiae 9763 assessed as total inhibition of fungal growth after 24 to 48 hrs by microdilution-colorimetric method; format: functional
Summary of the method: (§1)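 Microdilution in yeast nitrogen base (0.67%) with 3% dextrose and 0.004% bromothymol blue, pH 7.2, filter-sterilized; twofold serial dilutions 1.28 mg/mL to 0.04 μg/mL. Overnight culture resuspended to about 2×10^6 cells/mL, 50-μL drop per well; organism-free and drug-free control wells. 48 h at 37 °C, read at 24 and 48 h. MIC is the lowest concentration with no blue-to-yellow/light green change; values normalized to molar equivalents of 5-FC.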

[2] = test system: Candida albicans; test: Antiyeast activity against Candida albicans clinical isolate 1-V assessed as total inhibition of fungal growth after 24 to 48 hrs by microdilution-colorimetric method; format: functional; summary of the method: as §1
[3] = test system: Candida albicans; test: Antiyeast activity against Candida albicans WD 18-4 assessed as total inhibition of fungal growth after 24 to 48 hrs by microdilution-colorimetric method; format: functional; summary of the method: as §1
[4] = test system: Pichia kudriavzevii; test: Antiyeast activity against Candida krusei 1-T assessed as total inhibition of fungal growth after 24 to 48 hrs by microdilution-colorimetric method; format: functional; summary of the method: as §1
[5] = Chemical stability of the compound in solutions of organism-free yeast nitrogen base assessed as half life at 50 uM at 37 degC by UV absorbance analysis; format: physicochemical; details: organism-free yeast nitrogen base solution
Summary of the method: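 Organism-free yeast nitrogen base (0.67%) with 3% dextrose, pH 7.2 (KOH), held at 37 °C in thermostatted cells. Compound in Me2SO added to a final concentration of ca. 5×10^-5 M. Hydrolysis followed as the fall in absorbance at 305 nm over time, first-order fit. Slower compounds (t1/2 > 5 h) were incubated separately and aliquots read at intervals.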

## CC(C)C[C@H](NC(=O)[C@H](C)NC(=O)CCC(=O)Nc1nc(=O)[nH]cc1F)C(=O)OCc1ccccc1
[1]
  MIC: 0.31 µg/mL (≈ 0.616 µM)
[2]
  MIC: 0.62 µg/mL (≈ 1.23 µM)
[3]
  MIC: 5 µg/mL (≈ 9.93 µM)
[4]
  MIC: 20 µg/mL (≈ 39.7 µM)
[5]
  half-life at 50 µM: 1.1 h

## CC(C)C[C@H](NC(=O)CCC(=O)Nc1nc(=O)[nH]cc1F)C(=O)N[C@@H](CC(C)C)C(=O)OCc1ccccc1
[1]
  MIC: 0.31 µg/mL (≈ 0.568 µM)
[2]
  MIC: 0.62 µg/mL (≈ 1.14 µM)
[3]
  MIC: 2.5 µg/mL (≈ 4.58 µM)
[4]
  MIC: 20 µg/mL (≈ 36.7 µM)

## O=C(CCC(=O)Nc1nc(=O)[nH]cc1F)NCC(=O)NCC(=O)OCc1ccccc1
[1]
  MIC: 0.62 µg/mL (≈ 1.43 µM)
[2]
  MIC: 0.62 µg/mL (≈ 1.43 µM)
[3]
  MIC: 5 µg/mL (≈ 11.5 µM)
[4]
  MIC: 20 µg/mL (≈ 46.1 µM)
[5]
  half-life at 50 µM: 0.3 h

## CC(C)C[C@H](NC(=O)[C@H](C)NC(=O)CCC(=O)Nc1nc(=O)[nH]cc1F)C(=O)O
[1]
  MIC: 0.31 µg/mL (≈ 0.75 µM)
[2]
  MIC: 0.31 µg/mL (≈ 0.75 µM)
[3]
  MIC: 5 µg/mL (≈ 12.1 µM)
[4]
  MIC: 10 µg/mL (≈ 24.2 µM)
[5]
  half-life at 50 µM: 1.7 h

## CC(C)C[C@H](NC(=O)[C@H](CC(C)C)NC(=O)CCC(=O)Nc1nc(=O)[nH]cc1F)C(=O)O
[1]
  MIC: 0.31 µg/mL (≈ 0.681 µM)
[2]
  MIC: 0.31 µg/mL (≈ 0.681 µM)
[3]
  MIC: 5 µg/mL (≈ 11 µM)
[4]
  MIC: 10 µg/mL (≈ 22 µM)
[5]
  half-life at 50 µM: 2.9 h

## CC(C)C[C@H](NC(=O)CCC(=O)O)C(=O)N[C@@H](CC(C)C)C(=O)OCc1ccccc1
[1]
  MIC: 80 µg/mL (≈ 184 µM)
[2]
  MIC: 80 µg/mL (≈ 184 µM)
[3]
  MIC: > 20 µg/mL
[4]
  MIC: 320 µg/mL (≈ 736 µM)

## CC(=O)Nc1nc(O)ncc1F
[1]
  MIC: 0.31 µg/mL (≈ 1.81 µM)
[2]
  MIC: 2.5 µg/mL (≈ 14.6 µM)
[3]
  MIC: 5 µg/mL (≈ 29.2 µM)
[4]
  MIC: 40 µg/mL (≈ 234 µM)
[5]
  half-life at 50 µM: 17.6 h

## CC(C)(C)OC(=O)N[C@@H](CCC(=O)Nc1nc(=O)[nH]cc1F)C(=O)OCc1ccccc1
[1]
  MIC: 1.25 µg/mL (≈ 2.79 µM)
[2]
  MIC: 2.5 µg/mL (≈ 5.57 µM)
[3]
  MIC: 2.5 µg/mL (≈ 5.57 µM)
[4]
  MIC: 20 µg/mL (≈ 44.6 µM)
[5]
  half-life at 50 µM: 10 h

## C[C@H](NC(=O)OC(C)(C)C)C(=O)NCC(=O)Nc1nc(=O)[nH]cc1F
[1]
  MIC: 0.62 µg/mL (≈ 1.74 µM)
[2]
  MIC: 0.62 µg/mL (≈ 1.74 µM)
[3]
  MIC: 1.25 µg/mL (≈ 3.5 µM)
[4]
  MIC: 20 µg/mL (≈ 56 µM)
[5]
  half-life at 50 µM: 2.3 h

## O=C(CNC(=O)OCc1ccccc1)Nc1nc(=O)[nH]cc1F
[1]
  MIC: 0.31 µg/mL (≈ 0.968 µM)
[2]
  MIC: 0.62 µg/mL (≈ 1.94 µM)
[3]
  MIC: 2.5 µg/mL (≈ 7.81 µM)
[4]
  MIC: 10 µg/mL (≈ 31.2 µM)

## CC(C)C[C@H](NC(=O)[C@H](C)NC(=O)CCC(=O)O)C(=O)OCc1ccccc1 (Suc-Ala-Leu-OBn)
[1]
  MIC: 160 µg/mL (≈ 408 µM)
[2]
  MIC: 80 µg/mL (≈ 204 µM)
[3]
  MIC: > 20 µg/mL
[4]
  MIC: 320 µg/mL (≈ 815 µM)

## O=C(O)CCC(=O)NCC(=O)NCC(=O)OCc1ccccc1 (Suc-Gly-Gly-OBn)
[1]
  MIC: 320 µg/mL (≈ 993 µM)
[2]
  MIC: 320 µg/mL (≈ 993 µM)
[3]
  MIC: > 20 µg/mL
[4]
  MIC: 320 µg/mL (≈ 993 µM)

## Nc1nc(=O)[nH]cc1F [FLUCYTOSINE]
[1]
  MIC: 0.31 µg/mL (≈ 2.4 µM)
[2]
  MIC: 0.31 µg/mL (≈ 2.4 µM)
[3]
  MIC: 5 µg/mL (≈ 38.7 µM)
[4]
  MIC: 5 µg/mL (≈ 38.7 µM)

## O=c1[nH]cc(F)c(=O)[nH]1 [FLUOROURACIL]
[1]
  MIC: 1.25 µg/mL (≈ 9.61 µM)
[2]
  MIC: 2.5 µg/mL (≈ 19.2 µM)
[3]
  MIC: > 20 µg/mL
[4]
  MIC: 2.5 µg/mL (≈ 19.2 µM)

## O=C(O)CCC(=O)O [SUCCINIC ACID]
[1]
  MIC: 640 µg/mL (≈ 5420 µM)
[2]
  MIC: 320 µg/mL (≈ 2710 µM)
[3]
  MIC: > 20 µg/mL
[4]
  MIC: 320 µg/mL (≈ 2710 µM)

Source: ChEMBL document CHEMBL3244264, “Anticandidal activity of 5-fluorocytosine-peptide conjugates” (J Med Chem, 1979)
